Measured values: ChEMBL document CHEMBL4513216, “Probing the Open Global Health Chemical Diversity Library for Multistage-Active Starting Points for Next-Generation Antimalarials” (ACS Infect Dis, 2020)

Assay: Toxicity liver stage against HepG2, at 10uM
Assay type: cell-based
Design: test concentration 10 uM, cell line HepG2-A16-CD81EGFP
Conditions: human, HepG2-A16-CD81EGFP cells; read-out: INHIBITION
Method in brief: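 Uninfected HepG2-A16-CD81EGFP cells, 3 × 10^3 per well, 1536-well, plated on prespotted compound at 10 μM final, parasite-free screening media added to match infected plates; puromycin 10 μM positive, DMSO 0.5% negative; run in parallel with 48 h PbLuc assay at 37 °C, 5% CO2; viability by CellTiter-Glo luminescence, normalized to controls.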

In order of rising cytotoxicity at 10 µM:
1. COCCN(C)C(=O)c1ccc2onc(-c3coc(C)n3)c2c1  -144%
2. CCOc1ccc(NC(=O)N2CCOC(C(N)=O)C2)cc1Cl (configuration not stated)  -140%
3. c1ncn(Cc2cn3c(n2)CN(CC2CCCC2)CC3)n1  -127%
4. O=C(C1CCC1)N1CCCn2nc(CNc3ncccn3)cc2C1  -123%
5. CCNC(=O)[C@@H]1C[C@@H](NC(=O)c2ccsc2)CN1CCCSC  -117%
6. CC(C)OCc1nn(C)c2c1CCN(Cc1ccco1)C2  -115%
7. CN(C)[C@@H]1CCN(C(=O)Cc2cccs2)[C@H]1Cc1cnn(C)c1  -72.2%
8. CCN(Cc1cccc2c1OCO2)C(=O)Nc1cn[nH]c1  -17.2%
9. Cc1occc1C(=O)N1CCCC(c2nncn2C)C1 (configuration not stated)  -16%
10. Cc1nnc(CN2CCN(C)C3(CCC(=O)N(CCO)CC3)C2)s1 (configuration not stated)  -14.9%
11. CSCCCN1CC[C@@H](NC(=O)c2cnccn2)[C@H](O)C1  -14.6%
12. O=C(CCc1nnc(-c2ccccc2)o1)N1CCN(CC2CC2)CC1  -13.7%
13. O=C(COc1ccccc1F)NCCC(O)c1ccoc1 (configuration not stated)  -13.4%
14. Cn1cc(C(=O)N2CCCC(c3ccncc3)C2)cn1 (configuration not stated)  -13%
15. CC(C)C(C(=O)N1CCN(Cc2ccncc2)CC1)n1cncn1 (configuration not stated)  -13%
16. Cc1nc(C2CCCN2C(=O)c2ccc(N(C)C)nn2)no1 (configuration not stated)  -12.9%
17. CCC(=O)N1CCC(c2nnc(Cn3cccn3)n2C2CC2)CC1  -12.6%
18. Cc1ccc(CN(CCCn2ccnc2)Cc2cnc(N(C)C)nc2)s1  -12.6%
19. OCc1ccccc1CNCC1CNc2ccnn2C1 (configuration not stated)  -11.9%
20. C[C@@H]1CN(C(=O)c2ccc(C#N)nc2)CC[C@@]1(O)C1CCOCC1  -11.5%
21. Cc1ccccc1-n1ncc2c(=O)n(CCN3CCCC3)cnc21  -11.3%
22. Cc1cc(C)n(CC2CCCN2CCCc2nc3ccccc3o2)n1 (configuration not stated)  -10.9%
23. Cc1cnc2n(c1=O)CC(C(=O)Nc1ccccc1Cl)CS2 (configuration not stated)  -10.7%
24. COC(=O)C1CCCN1C(=O)c1ccc(-n2nc(C)cc2C)cc1 (configuration not stated)  -10.5%
25. CC(Cn1ccnc1)NS(=O)(=O)c1ccc(C#N)c(Cl)c1 (configuration not stated)  -9.97%
26. Cc1cc(C)n(CC2CCCCN2CC(=O)N(C)Cc2ccco2)n1 (configuration not stated)  -9.75%
27. Cc1cc(NC(=O)C(C)N2CCN(c3nc(C)ns3)CC2)on1 (configuration not stated)  -9.48%
28. CNC1CCC2(CC1)CNC(=O)c1cc(C)ccc1O2 (configuration not stated)  -9.28%
29. CCS(=O)(=O)N1Cc2ccccc2CC1C(=O)OCc1c(C)noc1C (configuration not stated)  -9.26%
30. COc1c(CNC(c2cccc(F)c2)c2nccn2C)c(C)nn1C (configuration not stated)  -9.19%
31. Cc1cc(N2CCC(O)(CN(C)C(=O)CCCN)C2)c2cnccc2n1 (configuration not stated)  -8.65%
32. Nc1cc2c(nn1)CCN(C(=O)c1cccc3c1OCO3)C2  -8.08%
33. COCC1c2nnn(CC3CC3)c2CCN1C(=O)c1ccnnc1 (configuration not stated)  -7.44%
34. O=C(NCCCn1nc2ccccn2c1=O)Nc1ccc(F)cc1F  -7.43%
35. Cn1c(N)nnc1SC1CCCN(c2ccccc2F)C1=O (configuration not stated)  -7.29%
36. CC(NC(=O)NCCCn1cncn1)c1ccc(C(F)(F)F)cc1 (configuration not stated)  -7.1%
37. COc1ccc(OCCNC(=O)N2CCS(=O)(=O)CC2)cc1  -6.95%
38. COC(=O)c1ccc(S(=O)(=O)NCC(C)(O)c2cccs2)cc1 (configuration not stated)  -6.87%
39. Cn1ccnc1CCNC(=O)C1CCCN(Cc2cccc(F)c2)C1 (configuration not stated)  -6.87%
40. CCN(CC(=O)NC)C(=O)c1sc(Cc2ccccc2)nc1C  -6.37%
41. CCCc1nn(C2CCCN(C(C)C)C2=O)c(=O)o1 (configuration not stated)  -6.11%
42. CC(C)N(C)C(=O)C1CSCN1S(=O)(=O)c1cccs1 (configuration not stated)  -5.96%
43. CC(C)c1n[nH]c(C2CN(CC(=O)N(C)Cc3ccco3)CCO2)n1 (configuration not stated)  -5.92%
44. COc1cccc(Cn2ncnc2COC(C)C)c1  -5.62%
45. CCc1nc(C2CCCN2C(=O)c2csc(NC(C)=O)n2)no1 (configuration not stated)  -5.12%
46. Cc1noc(C)c1CN1CCN(Cc2nccn2C)CC1  -4.93%
47. COc1ccccc1OCc1cc(C(=O)N2C[C@@H](C)O[C@@H](C)C2)n[nH]1  -4.91%
48. c1ncc2c(n1)CN(Cc1nc(-c3ccsc3)no1)CC2  -4.77%
49. O=C(O)c1cccc(N2C[C@H](NC(=O)C3CCOCC3)[C@@H](C3CC3)C2)n1  -4.31%
50. CCc1ccc(-c2noc(Cn3nc(C(N)=O)ccc3=O)n2)cc1  -4.22%
51. CN1CCOC(CNC(=O)C2(c3cccc(C(F)(F)F)c3)CCCC2)C1 (configuration not stated)  -4.22%
52. CC(C)CN(Cc1ccc(O)c(C(=O)O)c1)Cc1cnn(C)c1  -3.86%
53. COc1cccc(CN(C)C(=O)CCC(=O)c2ccccc2)c1OC  -3.62%
54. Cc1nn(C)c(C)c1C1CCCN1C(=O)CCCNc1ncccn1 (configuration not stated)  -3.43%
55. CC(C)CN1CCC2(C=C(C(=O)N3CCCC3)c3ccccc32)CC1  -3.12%
56. CCN1CCC(NC(=O)CN2CCCCC2Cn2cccn2)CC1 (configuration not stated)  -2.71%
57. Cc1nc2cc(O)nn2c(C)c1CCC(=O)N(C)Cc1cscn1  -2.64%
58. Cc1nccn1-c1cc(CNS(=O)(=O)N2CCCC(C)C2)ccn1 (configuration not stated)  -2.42%
59. COc1ccccc1NC(=O)Cc1c(C)nc2c(c1C)c(=O)[nH]n2C  -1.68%
60. OC(CNc1cncc(OCc2ccccc2)n1)c1ccco1 (configuration not stated)  -1.53%
61. CC1(C)CN(S(=O)(=O)N2CCCC2)CC1c1ccccc1 (configuration not stated)  -0.71%
62. CC(=O)c1c(C)cc(C)c(Cn2ccnc2S(C)(=O)=O)c1C  -0.657%
63. COCCn1ccc2cc(C(=O)NC3CCOC(C)(C)C3)ccc21 (configuration not stated)  -0.508%
64. Nc1ccnc(N2CCC(c3nccn3CC3CC3)CC2)n1  -0.0638%
65. COCC(c1cccc(C(F)(F)F)c1)N(C)C(=O)c1cc(C)no1 (configuration not stated)  0.0161%
66. CCCNC(=O)c1cc2c(nc1O)CCC(C)C2 (configuration not stated)  0.717%
67. Cn1cc(CN2CCCC23CCN(C(=O)c2ccsc2)CC3)cn1  0.993%
68. Cc1cc(=O)n2nc(Oc3ccc(C#N)cc3Cl)sc2n1  1.15%
69. CC(C)(C)c1noc(CN2CCCC(CNS(N)(=O)=O)C2)n1 (configuration not stated)  1.3%
70. Cc1ccc(NCc2cccc3cn[nH]c23)cc1OC1CCOC1 (configuration not stated)  1.44%
71. COCC(=O)N1CCCC1c1nc(C)c2c(n1)N(CC(C)C)C(=O)CC2 (configuration not stated)  1.6%
72. CN1CCCN(S(=O)(=O)c2cn(C)cn2)c2cc(Cl)ccc21  2.14%
73. O=C(CN1CCc2ccccc2C1)NCc1cc2n(n1)CCCNC2  2.22%
74. Cc1ccc(Oc2ncccc2C(=O)O)c(C)c1  2.4%
75. Cc1ccc(C(=O)N(C)Cc2nccn2CC(F)(F)F)cn1  2.52%
76. Cc1nc(-c2ccnc(N3CCNCC3)n2)no1  2.63%
77. CC1(c2ncc(CN3CCN(c4ccccn4)CC3)cn2)CCCCO1 (configuration not stated)  2.68%
78. COc1ccc2c(=O)n(CC3CCCCN3C)ccc2c1OC (configuration not stated)  3.19%
79. CCOCC(=O)N(Cc1ccccn1)Cc1ccccc1C  3.21%
80. Cc1ccc(NC(=O)NCCn2cnc(C)c(C)c2=O)cc1F  3.22%
81. CCOc1ncnc2c1CCN(S(=O)(=O)C1CC1)CC2  3.42%
82. Cc1cnn(CC(C)NCc2cc(=O)n3cc(C)ccc3n2)c1 (configuration not stated)  3.89%
83. O=C(O)C(c1ccc2c(c1)OCO2)N1CCC(C(=O)N2CCCC2)CC1 (configuration not stated)  4.22%
84. CNC(=O)[C@@]12CCC3(CCN(C(=O)COC)CC3)[C@@H]1CN(S(C)(=O)=O)C2  4.53%
85. COCCN(Cc1cccc(O)c1)Cc1ccccc1F  4.73%
86. O=C(NCc1ccccn1)[C@]12COC[C@H]1CN(Cc1ccsc1)C2  4.91%
87. CCn1nc(C(=O)N2CCCC2c2noc(C)n2)ccc1=O (configuration not stated)  4.99%
88. CN(Cc1cc2n(n1)CCNC2)Cc1n[nH]c2c1CCC2  5.04%
89. CCC(=O)N1CCC2(CC1)CN(CCO)Cc1ccccc12  5.23%
90. CN(CC(O)C(F)(F)F)C(=O)Nc1cccc(N2CCCC2)c1 (configuration not stated)  5.48%
91. COc1c(C)cnc(CN2CCn3c(nnc3C(C)C)C2)c1C  5.56%
92. Cn1c(CS(=O)(=O)Cc2ccc(Cl)cc2)cc(=O)n(C)c1=O  5.59%
93. Cc1ccccc1CNC(=O)N1C[C@@H]2C[C@H](C(=O)N3CCCC3)[C@H](C1)O2  5.68%
94. CC(=O)N(C)Cc1ccccc1NCc1c(C)noc1C  5.76%
95. CN(C)c1ccc(NC(=O)CN2CCS(=O)(=O)CC2)cn1  6.56%
96. COc1cc(NCc2c(C)noc2C)c(C(=O)N(C)C)cc1OC  6.85%
97. Cc1nc(CN(Cc2ccccc2F)C2CCC2)no1  6.95%
98. O=C1NCCCCC1SCc1coc(-c2cccc(F)c2)n1 (configuration not stated)  7%
99. COc1ccccc1CN1CC[C@H]2C[C@@H](C(=O)N3CCCC3)O[C@H]2C1  7.28%
100. CC(C)c1nnc(NC(=O)NCc2ccnc(N(C)C)c2)s1  7.29%
101. O=C(CNc1ccc(F)cc1OCC(F)(F)F)NCc1ccco1  7.35%
102. CCOC(=O)N1CCC(Oc2ccc(C(F)(F)F)cn2)CC1  7.5%
103. COCCN(Cc1cccc(C#N)c1)Cc1nnsc1Cl  7.96%
104. CCOc1ccc(N(C)Cc2nnc(C3CC3)o2)cc1  8.17%
105. NC(=O)N1CCCC(C(=O)NCCc2nc(Cc3ccccc3)no2)C1 (configuration not stated)  8.5%
106. Cc1nc(C(NC(=O)CC(F)(F)F)c2ccc(Cl)cc2)no1 (configuration not stated)  9.83%
107. COc1cc(CCNC(=O)NCCC2CCCO2)ccc1C (configuration not stated)  9.92%
108. CC(C)c1cc(CNC(=O)NCc2cccc(N3CC=CC3)c2)on1  9.99%
109. CCCS(=O)(=O)N1CCC2(CCCN(Cc3cccc(F)c3F)C2=O)C1 (configuration not stated)  10.3%
110. Cc1ccccc1OCCn1cnc2oc(C)c(C(=O)O)c2c1=O  11%
111. CCN(C(=O)C1=NN(c2ccccc2)C(=O)CN1)c1ccccc1  12%
112. Cc1ccnc(N2CCCC(c3noc(C(C)C)n3)C2)n1 (configuration not stated)  21.9%
